From ChEMBL document CHEMBL3751813, “Nonpeptidic Amphiphilic Xanthone Derivatives: Structure-Activity Relationship and Membrane-Targeting Properties” (J Med Chem, 2016)
≈ marks a conversion by molar mass, not a printed value.

Legend:
Staphylococcus aureus [1] = experiment: Antibacterial activity against clinical isolates of Staphylococcus aureus DM4001R after 24 hrs by […]; assay type: functional
Staphylococcus aureus [2] = experiment: Antibacterial activity against clinical isolates of methicillin-resistant Staphylococcus aureus DM9808R after 24 hrs by […]; assay type: functional
Staphylococcus aureus [3] = experiment: Antibacterial activity against clinical isolates of methicillin-resistant Staphylococcus aureus DM21455 after 24 hrs by […]; assay type: functional; conditions: DM21455, 24 h
Bacillus cereus = experiment: Antibacterial activity against clinical isolates of Bacillus cereus ATCC 11778 after 24 hrs by […]; assay type: functional; conditions: ATCC 11778, 24 h
[4] = Hemolytic activity against New Zealand white rabbit RBC after 1 hr by microplate reader analysis; assay type: ADME, cell-based, Oryctolagus cuniculus, Erythrocyte; conditions: rabbit red blood cells
In short: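 Rabbit RBCs spun from serum at 3,000 rpm for 10 min and washed twice in PBS. Mixed with compound in DMF at 4% v/v RBCs, 1 h at 37 °C. After centrifugation, hemoglobin in the supernatant read at 576 nm. 2% Triton X-100 was the positive control and 1% DMF the negative control.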

[5] = Selectivity index, ratio of HC50 for hemolytic activity against New Zealand white rabbit RBC to MIC for clinical isolates of Staphylococcus aureus DM4001
[6] = Membrane permeabilization activity assessed as release of calcein from DOPE/DOPG liposomes at lipid:compound ratio of 8 incubated for 30 mins by fluorescence assay; assay type: ADME; conditions: 0.5 h
In short: (§1)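 Freeze-thawed, extruded, then gel-filtered. Final lipid 50 µM with compound added from DMF (<0.2%). Fluorescence at ex 490/em 520 nm over 30 min; 0.1% Triton X-100 defined 100% lysis.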

[7] = Membrane permeabilization activity assessed as release of calcein from DOPE/DOPG liposomes at lipid:compound ratio of 16 incubated for 30 mins by fluorescence assay; assay type: ADME; conditions: 0.5 h; in short: as §1
Staphylococcus aureus [8] = experiment: Induction of membrane permeabilization in clinical isolates of Staphylococcus aureus DM4001 at MIC by SYTOX green uptake assay; assay type: functional
In short: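 Exponential-phase cells washed twice in 20 mM PBS pH 7 and adjusted to OD620 0.09. Given 3 µM SYTOX Green and kept in the dark until fluorescence was stable, then compound added. Fluorescence followed in a stirred cuvette at ex 504/em 523 nm. Melittin 10 µg/mL was the positive control. Run at least twice; one run reported.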

Staphylococcus aureus [9] = experiment: Induction of membrane permeabilization in clinical isolates of Staphylococcus aureus DM4001 assessed as ATP leakage at MIC incubated for 10 mins by firefly luciferase based luminometry analysis; assay type: functional
In short: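 Exponential-phase cells washed twice in 20 mM PBS pH 7 and set to OD620 0.3. Exposed 10 min at 37 °C, then spun at 4000 rpm for 5 min. Supernatant mixed with luciferase reagent (1 mM DTT, 0.5 mM D-luciferin, 1.25 µg/mL firefly luciferase). Luminescence read over 30 cycles.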

Staphylococcus aureus [10] = experiment: Bactericidal activity against clinical isolates of Staphylococcus aureus DM4001 assessed as log reduction in viability at 4 times MIC measured over 30 mins by time kill kinetic study; assay type: functional
In short: (§2)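 Cells from colonies on an 18–22 h TSA plate, suspended in 0.31 mM phosphate buffer pH 7.2 at 10^5–10^6 CFU/mL. Dosed at 1×, 2× and 4× MIC at 35 °C. Aliquots taken at 10 min, 30 min, 1 h, 2 h and 5 h, diluted ten-fold serially, spread on MHA and counted after 48–72 h at 35 °C. Detection limit 100 CFU/mL. Bactericidal means a 3-log drop versus untreated control.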

Staphylococcus aureus [11] = experiment: Bactericidal activity against clinical isolates of Staphylococcus aureus DM4001 assessed as log reduction in viability at 2 times MIC measured over 300 mins by time kill kinetic study; assay type: functional
In short: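 Colonies from 18–22 h TSA plates suspended in 0.31 mM phosphate buffer pH 7.2 at 10^5–10^6 CFU/mL. Treated at 1×, 2× and 4× MIC at 35 °C, sampled at 10 min, 30 min, 1 h, 2 h and 5 h. Ten-fold dilutions spread on MHA, 35 °C for 48–72 h, colonies counted. Detection limit 100 CFU/mL; bactericidal means 3-log drop versus untreated.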

[12] = Cytotoxicity in human corneal fibroblasts assessed as cell viability at 0.5 times MIC incubated for 4 hrs by luminescent cell viability assay relative to control; parameters: species or system Corneal fibroblast; conditions: read-out: Activity
In short: (§3)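 Cells plated at 10,000 per well and exposed 4 h in 100 µL. Plate equilibrated to 22 °C for 30 min, then read with CellTiter-Glo luminescence. 1% Triton X-100 set minimal viability and 0.5% DMF served as negative control. Viability computed relative to these controls.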

[13] = Cytotoxicity in human corneal fibroblasts assessed as cell viability at MIC incubated for 4 hrs by luminescent cell viability assay relative to control; parameters: species or system Corneal fibroblast; conditions: read-out: Activity; in short: as §3
[14] = Cytotoxicity in human corneal fibroblasts assessed as cell viability at 2 times MIC incubated for 4 hrs by luminescent cell viability assay relative to control; parameters: species or system Corneal fibroblast; conditions: read-out: Activity; in short: as §3
[15] = Cytotoxicity in human corneal fibroblasts assessed as cell viability at 4 times MIC incubated for 4 hrs by luminescent cell viability assay relative to control; parameters: species or system Corneal fibroblast; conditions: read-out: Activity; in short: as §3
[16] = Cytotoxicity in human corneal fibroblasts at 0.5 times MIC incubated for 4 hrs by LDH release assay relative to control; conditions: corneal fibroblast
[17] = Cytotoxicity in human corneal fibroblasts at MIC incubated for 4 hrs by LDH release assay relative to control; conditions: corneal fibroblast
[18] = Cytotoxicity in human corneal fibroblasts at 2 times MIC incubated for 4 hrs by LDH release assay relative to control; conditions: corneal fibroblast
[19] = Cytotoxicity in human corneal fibroblasts at 4 times MIC incubated for 4 hrs by LDH release assay relative to control; conditions: corneal fibroblast
Staphylococcus aureus [20] = experiment: Bactericidal activity against clinical isolates of Staphylococcus aureus DM4001 at 4 times MIC measured over 30 mins by time kill kinetic study; assay type: functional; in short: as §2
Staphylococcus aureus [21] = experiment: Bactericidal activity against clinical isolates of Staphylococcus aureus DM4001 at 2 times MIC measured over 300 mins by time kill kinetic study; assay type: functional; in short: as §2

For CCN(CC)CCCCOc1cc2oc3cc(OCCCCN(CC)CC)c(OC)c(CCC(C)C)c3c(=O)c2c(O)c1CCC(C)C, the MIC (Staphylococcus aureus [1]) was 3.12 µg/mL (≈ 4.67 µM), the MIC (Staphylococcus aureus [2]) was 12.5 µg/mL (≈ 18.7 µM) and the MIC (Staphylococcus aureus [3]) was 25 µg/mL (≈ 37.4 µM). It also gave an MIC (Bacillus cereus) of 25 µg/mL (≈ 37.4 µM), an HC50 at 1 h [4] of 48.6 µg/mL and a Selectivity ratio [5] of 15.6. It also gave an Activity [6] of 58.6% and an Activity [7] of 20.1%.
With COc1c(OCCCCN)cc2oc3cc(OCCCCN)c(CC=C(C)C)c(O)c3c(=O)c2c1CC=C(C)C the MIC (Staphylococcus aureus [1]) was 1.56 µg/mL (≈ 2.82 µM), the MIC (Staphylococcus aureus [2]) was 3.12 µg/mL (≈ 5.65 µM) and the MIC (Staphylococcus aureus [3]) was 1.56 µg/mL (≈ 2.82 µM). It also gave an MIC (Bacillus cereus) of 3.12 µg/mL (≈ 5.65 µM), an HC50 at 1 h [4] of 80.2 µg/mL and a Selectivity ratio [5] of 51.4. For the same compound, the Activity (Staphylococcus aureus [8]) was 1497 cps, the Activity (Staphylococcus aureus [9]) was 210 nM and the LCK (Staphylococcus aureus [10]) was 3. It also gave an LCK (Staphylococcus aureus [11]) of 3, a viability at 4 h, 0.5 times MIC [12] of 98.5% and a viability at 4 h, 1 times MIC [13] of 91.7%. For the same compound, the viability at 4 h, 2 times MIC [14] was 90.7%, the viability at 4 h, 4 times MIC [15] was 90.3% and the Activity [16] was -0.7%. For the same compound, the Activity [17] was -1%, the Activity [18] was -0.5% and the Activity [19] was 0.9%. It also gave an Activity (Staphylococcus aureus [20]) of 99.9% and an Activity (Staphylococcus aureus [21]) of 99.9%.
